Laboratory results: article PMC4672865 (Organic letters, 2015)

Biological target: DNA polymerase β (pol β) (Homo sapiens, UniProt P06746)
Assay: X-ray crystal structure of ternary complex with DNA
Assay type: biochemical
Method in brief: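 Standard gel assay of pol β: test compound at variable concentrations against a constant dTTP concentration. An observed rate is determined at each inhibitor concentration, rates are plotted against inhibitor concentration, and the data are fit to a hyperbolic decay curve to calculate Ki. Crystal structures are of ternary complexes of test compound with pol β and DNA.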

Row | Ki [µM] | SMILES
1 | 2.7 | Cc1cn([C@H]2C[C@H](O)[C@@H](COP(=O)(O)CP(=O)(O)NP(=O)(O)O)O2)c(=O)[nH]c1=O [1a, (α,β)-CH2-(β,γ)-NH-dTTP]
2 | 23 | Cc1cn([C@H]2C[C@H](O)[C@@H](COP(=O)(O)NP(=O)(O)CP(=O)(O)O)O2)c(=O)[nH]c1=O [1b, (α,β)-NH-(β,γ)-CH2-dTTP]
